# Measurements collected from several papers.
# Target: Serine/threonine-protein kinase 3 (STK3, Homo sapiens, UniProt Q13188)
# Sequence (Q13188 1-491, as in one of the studies): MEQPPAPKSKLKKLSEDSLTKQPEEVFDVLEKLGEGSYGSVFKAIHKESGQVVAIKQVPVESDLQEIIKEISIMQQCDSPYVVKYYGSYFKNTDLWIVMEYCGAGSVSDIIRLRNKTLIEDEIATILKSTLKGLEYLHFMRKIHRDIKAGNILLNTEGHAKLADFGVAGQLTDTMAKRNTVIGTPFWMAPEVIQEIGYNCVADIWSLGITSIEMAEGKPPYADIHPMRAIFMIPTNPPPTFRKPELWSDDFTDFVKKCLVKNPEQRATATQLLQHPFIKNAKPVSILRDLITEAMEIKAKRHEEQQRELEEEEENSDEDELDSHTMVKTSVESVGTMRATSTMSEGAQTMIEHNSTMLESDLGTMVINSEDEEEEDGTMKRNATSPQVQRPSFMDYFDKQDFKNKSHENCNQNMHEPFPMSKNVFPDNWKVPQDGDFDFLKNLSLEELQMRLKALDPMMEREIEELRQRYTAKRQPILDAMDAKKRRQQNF
SMILES,read-out,method,concentration,remaining binding
CN(C)c1nccc(-c2cnn3ncccc23)n1,binding,,1 µM,100%
COc1cnc(Nc2cccc(S(N)(=O)=O)c2)nc1N1CCN(c2ccccc2)CC1,binding,competition with immobilised ligand,1 µM,95%
C[C@H](c1ccnc(Nc2nc3ccc(-c4cc(N(C)C)ncn4)cc3[nH]2)c1)N1CCN(C(=O)CC(F)(F)F)CC1,cell-free assay,competition with immobilised ligand,0.1 µM,93%
O=C(c1ccc(Nc2nccc(-c3cc4ccccc4s3)n2)cc1)N1CCC(N2CCCC2)CC1,binding,competition with immobilised ligand,1 µM,100%
O=C(Nc1cccnn1)N1CC(C/C=C/c2cncc(Oc3ccc(C(F)(F)F)cn3)n2)C1,cell-free assay,competition with immobilised ligand,1 µM,80%
C[C@H]1CCN(c2nccc(-c3cnn4ncccc34)n2)C1,binding,,1 µM,92%
CCN1CCN(Cc2ccc(C(=O)Nc3ccc(C)c(Oc4ccc5c(c4)CC(=O)N5)c3)cc2C(F)(F)F)CC1,binding,competition with immobilised ligand,1 µM,14%
Cc1cc(NC(=O)c2cccc(S(F)(F)(F)(F)F)c2)cc(-n2ccn3nc(-c4cccnc4)cc23)c1,cell-free assay,competition with immobilised ligand,1 µM,100%
CN(c1nccc(-c2cnn3ncccc23)n1)C1CC1,binding,,1 µM,98%
COc1ncc2cc3ccccc3nc2c1C#N,cell-free assay,competition with immobilised ligand,5 µM,99%
Nc1ncc2c(n1)-c1c([nH]c3ccc(C#CC4CC4)cc13)CCCC2,binding,competition with immobilised ligand,1 µM,87%
O=C(Nc1c[nH]nc1C(=O)NC1CCNCC1)c1cc(F)cc(F)c1,binding,competition with immobilised ligand,1 µM,100%
O=C(c1ccc(Nc2ncc(Cl)c(-c3ccc(Cl)s3)n2)cc1)N1CCC(N2CCCC2)CC1,binding,competition with immobilised ligand,1 µM,16%
Cc1cnn2ncc(-c3ccnc(N(C)C)n3)c2c1,binding,,1 µM,100%
CC(C)(O)c1cncc(-c2nc3ccc(F)cc3n2C2CC2)c1,cell-free assay,competition with immobilised ligand,1 µM,100%
COc1ccnn2ncc(-c3ccnc(N(C)C)n3)c12,binding,,1 µM,100%
O=C(c1ccc(Nc2ncc(Cl)c(-c3cc4ccccc4s3)n2)cc1)N1CCC(N2CCCC2)CC1,binding,competition with immobilised ligand,1 µM,65%
Cc1c(NC(=O)c2cc(C(N)=O)nc3cc(F)ccc23)c(C(F)(F)F)nn1Cc1ccc(C#N)cc1,cell-free assay,competition with immobilised ligand,1 µM,96%
N[C@H]1CCN(c2nccc(-c3cnn4ncccc34)n2)C1,binding,,1 µM,100%
C[C@@H](c1ccc(-n2cnc3c(N)ncnc32)cc1)N1CCc2nn(C)c(Cc3ccccc3)c2C1=O,binding,competition with immobilised ligand,0.1 µM,74%
CN([C@@H]1CCc2c(CC(=O)O)c3cc(S(C)(=O)=O)ccc3n2C1)S(=O)(=O)c1ccc(F)cc1,cell-free assay,competition with immobilised ligand,1 µM,98%
c1cncc(-c2cccc(Nc3nccc(NC4CCCCC4)n3)c2)c1,binding,competition with immobilised ligand,10 µM,12%
